Experimental data reported in ChEMBL document CHEMBL2062365, “Suppressive effects of coumarins from Mammea siamensis on inducible nitric oxide synthase expression in RAW264.7 cells” (Bioorg Med Chem, 2012).

Assays:
RAW264.7 [1] = assay: Antiinflammatory activity in mouse RAW264.7 cells assessed as inhibition of LPS-induced NO production relative to control; type: functional, cell-based
How it was run: (§1)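 RAW264.7 cells (DMEM, 10% FBS, 37 °C, 5% CO2) seeded at 2.5 × 10^5 cells/well. After 6 h, nonadherent cells were washed off. Adherent cells were exposed to test compound for 10 min, then to LPS (E. coli 055:B5, final 10 µg/mL) for 18 h. Supernatant nitrite was measured by Griess reaction. Inhibition % = (A−B)/(A−C)×100, with C as the no-LPS control. IC50 was read graphically; N = 4, mean ± SEM. CAPE was the reference.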

RAW264.7 [2] = assay: Antiinflammatory activity in mouse RAW264.7 cells assessed as inhibition of LPS-induced NO production at 30 uM relative to control; type: functional; how it was run: as §1

IC50 (RAW264.7 [1]): 17 µM
SMILES: Oc1c2ccccc2c2c3c(cccc13)N=N2 [SP-600125]
inhibition at 30 µM (RAW264.7 [2]): 74.6%
